Assay results published in ChEMBL document CHEMBL1138023, “Macrocyclic ketone analogues of halichondrin B” (Bioorg Med Chem Lett, 2004).

Tests used:
[1] = In vitro reversibility ratio in U937 cells; assay type: functional, U-937
Procedure, shortened: (§1)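 Human histiocytic lymphoma U937 cells, read by flow cytometry. Scores whether a complete mitotic block is maintained 10 h after drug washout.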

P388 = assay: Fold resistance calculated as the inhibition concentration ratio between retrovirally transformed murine P388/VMDRC.04 and parental P388 cells; assay type: functional
Procedure, shortened: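 Readout of P-glycoprotein (PgP) susceptibility: IC50 in the retrovirally transformed P388/VMDRC.04 line divided by IC50 in parental P388 cells, giving fold resistance.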

U-937 [2] = assay: In vitro inhibitory concentration required to inhibit the growth of U937 cells was determined at 0 hr by mitotic block reversibility assay; assay type: functional; conditions: Homo sapiens, U-937, 0 h
U-937 [3] = assay: In vitro inhibitory concentration required to inhibit the growth of U937 cells was determined at 10 hr by mitotic block reversibility assay; assay type: functional; conditions: Homo sapiens, U-937, 10 h; procedure, shortened: as §1
DLD-1 = assay: In vitro inhibitory concentration required to inhibit the growth of DLD-1 cells under continuous exposure conditions for 3-4 days; assay type: functional, cell-based; conditions: Homo sapiens
Procedure, shortened: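 Human colon cancer DLD-1 cells grown under continuous drug exposure for 3–4 days. Growth inhibition measured and IC50 reported ± SEM, n = number of experiments.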

**Q.** Which results are given for `C=C1C[C@@H]2CC[C@@]34C[C@@H]5O[C@@H]6C(O[C@H]7CC[C@H](CC(=O)C[C@@H]8[C@@H](OC)[C@@H](C[C@H](O)CN9CCOCC9)O[C@H]8C[C@H]8O[C@@H](CC[C@@H]1O2)C[C@@H](C)C8=C)O[C@@H]7[C@@H]6O3)[C@H]5O4`?
**A.** Reversibility ratio [1]: 7; FR (P388): 4.7; IC99 (U-937 [2]): 0.003 µM; IC99 (U-937 [3]): 0.02 µM; IC50 (DLD-1): 0.43 nM

**Q.** For `C=C1C[C@@H]2CC[C@@]34C[C@@H]5O[C@@H]6C(O[C@H]7CC[C@H](CC(=O)C[C@@H]8[C@@H](OC)[C@@H](C[C@H](O)CN(C)C)O[C@H]8C[C@H]8O[C@@H](CC[C@@H]1O2)C[C@@H](C)C8=C)O[C@@H]7[C@@H]6O3)[C@H]5O4`, which Reversibility ratio [1] is on record?
**A.** 10

**Q.** What about the FR (P388) of the same compound?
**A.** 22

**Q.** And the IC99 (U-937 [2])?
**A.** 0.001 µM

**Q.** And the IC99 (U-937 [3])?
**A.** 0.01 µM

**Q.** What about the IC50 (DLD-1) of the same compound?
**A.** 1.2 nM

**Q.** What does the source list for `C=C1C[C@@H]2CC[C@@]34C[C@@H]5O[C@@H]6C(O[C@H]7CC[C@H](CC(=O)C[C@@H]8[C@@H](OC)[C@@H](C[C@H](O)CN9CCCCC9)O[C@H]8C[C@H]8O[C@@H](CC[C@@H]1O2)C[C@@H](C)C8=C)O[C@@H]7[C@@H]6O3)[C@H]5O4`?
**A.** Reversibility ratio [1]: 10; FR (P388): 17; IC99 (U-937 [2]): 0.001 µM; IC99 (U-937 [3]): 0.01 µM; IC50 (DLD-1): 0.47 nM

**Q.** For `C=C1C[C@@H]2CC[C@@]34C[C@@H]5O[C@@H]6C(O[C@H]7CC[C@H](CC(=O)C[C@@H]8[C@@H](OC)[C@@H](C[C@H](O)CNC(=O)C(=O)c9ccccc9)O[C@H]8C[C@H]8O[C@@H](CC[C@@H]1O2)C[C@@H](C)C8=C)O[C@@H]7[C@@H]6O3)[C@H]5O4`, which Reversibility ratio [1] is on record?
**A.** 3

**Q.** What about the FR (P388) of the same compound?
**A.** 3.6

**Q.** What about the IC99 (U-937 [2]) of the same compound?
**A.** 0.003 µM

**Q.** What about the IC99 (U-937 [3]) of the same compound?
**A.** 0.01 µM

**Q.** What about the IC50 (DLD-1) of the same compound?
**A.** 0.87 nM

**Q.** What does the source list for `C=C1C[C@@H]2CC[C@@]34C[C@@H]5O[C@@H]6C(O[C@H]7CC[C@H](CC(=O)C[C@@H]8[C@@H](OC)[C@@H](C[C@H](O)CNC(=O)c9ccc(Cl)cc9)O[C@H]8C[C@H]8O[C@@H](CC[C@@H]1O2)C[C@@H](C)C8=C)O[C@@H]7[C@@H]6O3)[C@H]5O4`?
**A.** Reversibility ratio [1]: 7; FR (P388): 5.9; IC99 (U-937 [2]): 0.003 µM; IC99 (U-937 [3]): 0.02 µM; IC50 (DLD-1): 0.69 nM

**Q.** With `C=C1C[C@@H]2CC[C@@]34C[C@@H]5O[C@@H]6C(O[C@H]7CC[C@H](CC(=O)C[C@@H]8[C@@H](OC)[C@@H](C[C@H](O)CNC(=O)c9cc(OC)c(OC)c(OC)c9)O[C@H]8C[C@H]8O[C@@H](CC[C@@H]1O2)C[C@@H](C)C8=C)O[C@@H]7[C@@H]6O3)[C@H]5O4` as the compound, how does the Reversibility ratio [1] read?
**A.** 5

**Q.** What about the FR (P388) of the same compound?
**A.** 20

**Q.** What about the IC99 (U-937 [2]) of the same compound?
**A.** 0.002 µM

**Q.** And the IC99 (U-937 [3])?
**A.** 0.01 µM

**Q.** And the IC50 (DLD-1)?
**A.** 0.72 nM
